Test results taken from ChEMBL document CHEMBL1146885, “Antitumor agents. 254. Synthesis and biological evaluation of novel neo-tanshinlactone analogues as potent anti-breast cancer agents” (2006).
Values after ≈ are worked out from the molar mass of the structure shown.

How the values were obtained:
Assay type in all cases: functional
Conditions in all cases: read-out: ED50 (the source's name)
MDA-MB-231 = test: Cytotoxicity against human MDA-MB-231 cells lacking ER
Summary of the method: (§1)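 SRB growth-inhibition assay. Cells grown in RPMI-1640 with 25 mM HEPES, 0.25% sodium bicarbonate, 10% FBS and 100 µg/mL kanamycin. Freshly trypsinized cells seeded at 1500-7500 per well, with compound added from DMSO-diluted stock. After 3 days, attached cells fixed with cold 50% TCA, stained with 0.4% SRB, dye solubilized, A562 read. ED50 = concentration reducing growth 50%, mean of ≥3 independent determinations.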

MCF7 = test: Cytotoxicity against human MCF7 cells expressing ER; summary of the method: as §1
KB = test: Cytotoxicity against human KB cells; summary of the method: as §1
SW-620 = test: Cytotoxicity against human SW620 cells; summary of the method: as §1
A-431 = test: Cytotoxicity against human A431 cells; summary of the method: as §1
SK-BR-3 = test: Cytotoxicity against human SK-BR-3 cells expressing HER2 and lacking ER; summary of the method: as §1
ZR-75-1 = test: Cytotoxicity against human ZR-75-1 cells expressing ER; summary of the method: as §1
Hs-578T = test: Cytotoxicity against human HS 587-T cells lacking ER; summary of the method: as §1

CCc1cccc2c1ccc1c3occc3c(=O)oc21
EC50 (MDA-MB-231): > 10 µg/mL
EC50 (MCF7): > 10 µg/mL

O=c1oc2c3ccccc3ccc2c2occc12
EC50 (MDA-MB-231): 10.5 µg/mL (≈ 44.4 µM)
EC50 (MCF7): > 20 µg/mL

Cc1cccc2c1ccc1c3occc3c(=O)oc21
EC50 (KB): > 10 µg/mL
EC50 (SW-620): > 10 µg/mL
EC50 (MCF7): 5.5 µg/mL (≈ 22 µM)
EC50 (A-431): 8.3 µg/mL (≈ 33.2 µM)
EC50 (SK-BR-3): 8.5 µg/mL (≈ 34 µM)
EC50 (ZR-75-1): > 10 µg/mL

CCc1cccc2c1ccc1c3occ(C)c3c(=O)oc21
EC50 (KB): > 10 µg/mL
EC50 (MDA-MB-231): 13.5 µg/mL (≈ 48.5 µM)
EC50 (SW-620): > 10 µg/mL
EC50 (MCF7): 0.45 µg/mL (≈ 1.62 µM)
EC50 (A-431): > 10 µg/mL
EC50 (Hs-578T): 10 µg/mL (≈ 35.9 µM)
EC50 (SK-BR-3): 0.1 µg/mL (≈ 0.359 µM)
EC50 (ZR-75-1): 0.18 µg/mL (≈ 0.647 µM)

Cc1cccc2c1ccc1c3occ(C)c3c(=O)oc21
EC50 (KB): > 10 µg/mL
EC50 (MDA-MB-231): 10 µg/mL (≈ 37.8 µM)
EC50 (SW-620): > 10 µg/mL
EC50 (MCF7): 0.6 µg/mL (≈ 2.27 µM)
EC50 (A-431): > 10 µg/mL
EC50 (Hs-578T): 16 µg/mL (≈ 60.5 µM)
EC50 (SK-BR-3): 0.18 µg/mL (≈ 0.681 µM)
EC50 (ZR-75-1): 0.25 µg/mL (≈ 0.946 µM)

COc1cc2c3occ(C)c3c(=O)oc2c2ccccc12
EC50 (KB): > 10 µg/mL
EC50 (SW-620): 9 µg/mL (≈ 32.1 µM)
EC50 (MCF7): 5 µg/mL (≈ 17.8 µM)
EC50 (A-431): 9.5 µg/mL (≈ 33.9 µM)
EC50 (SK-BR-3): 8.6 µg/mL (≈ 30.7 µM)
EC50 (ZR-75-1): > 10 µg/mL

Cc1coc2c1c(=O)oc1c3ccccc3ccc21
EC50 (MDA-MB-231): 10.3 µg/mL (≈ 41.2 µM)
EC50 (MCF7): 4 µg/mL (≈ 16 µM)
EC50 (Hs-578T): 7.5 µg/mL (≈ 30 µM)
EC50 (ZR-75-1): 4 µg/mL (≈ 16 µM)

Cc1coc2c1c(=O)oc1c3ccccc3c(Cl)cc21
EC50 (KB): > 10 µg/mL
EC50 (SW-620): > 10 µg/mL
EC50 (MCF7): 5 µg/mL (≈ 17.6 µM)
EC50 (A-431): 8 µg/mL (≈ 28.1 µM)
EC50 (SK-BR-3): 4.5 µg/mL (≈ 15.8 µM)
EC50 (ZR-75-1): 8.6 µg/mL (≈ 30.2 µM)

O=c1oc2c3ccccc3c(Cl)cc2c2occc12
EC50 (KB): > 10 µg/mL
EC50 (SW-620): > 10 µg/mL
EC50 (MCF7): 7 µg/mL (≈ 25.9 µM)
EC50 (A-431): > 10 µg/mL
EC50 (SK-BR-3): > 10 µg/mL
EC50 (ZR-75-1): > 10 µg/mL

COc1cc2c3occc3c(=O)oc2c2ccccc12
EC50 (KB): 9.5 µg/mL (≈ 35.7 µM)
EC50 (SW-620): 4 µg/mL (≈ 15 µM)
EC50 (MCF7): 3.4 µg/mL (≈ 12.8 µM)
EC50 (A-431): 9.5 µg/mL (≈ 35.7 µM)
EC50 (SK-BR-3): 4 µg/mL (≈ 15 µM)
EC50 (ZR-75-1): 8.5 µg/mL (≈ 31.9 µM)

O=c1oc2c(ccc3ccccc32)c2c1C(O)CO2 (stereo not drawn)
EC50 (MCF7): 12.5 µg/mL (≈ 49.2 µM)

CC/C(=C(\c1ccccc1)c1ccc(OCCN(C)C)cc1)c1ccccc1 [TAMOXIFEN]
EC50 (KB): 9 µg/mL (≈ 24.2 µM)
EC50 (MDA-MB-231): 8.5 µg/mL (≈ 22.9 µM)
EC50 (SW-620): 4 µg/mL (≈ 10.8 µM)
EC50 (MCF7): 5 µg/mL (≈ 13.5 µM)
EC50 (A-431): 7 µg/mL (≈ 18.8 µM)
EC50 (Hs-578T): 7 µg/mL (≈ 18.8 µM)
EC50 (SK-BR-3): 5 µg/mL (≈ 13.5 µM)
EC50 (ZR-75-1): 3.6 µg/mL (≈ 9.69 µM)
